In ChEMBL document CHEMBL5260824, “9-Deazapurines as Broad-Spectrum Inhibitors of the ABC Transport Proteins P-Glycoprotein, Multidrug Resistance-Associated Protein 1, and Breast Cancer Resistance Protein” (J Med Chem, 2017):
One block for each compound: values may come before it.

Experiments:
[1] = target: T1, Multidrug resistance-associated protein 1 (Homo sapiens, UniProt P33527); assay: Inhibition of MRP1 (unknown origin)
[2] = target: T2, ATP-dependent translocase ABCB1 (Homo sapiens, UniProt P08183); assay: Inhibition of P-gp (unknown origin)
T2 sequence (P08183 whole entry): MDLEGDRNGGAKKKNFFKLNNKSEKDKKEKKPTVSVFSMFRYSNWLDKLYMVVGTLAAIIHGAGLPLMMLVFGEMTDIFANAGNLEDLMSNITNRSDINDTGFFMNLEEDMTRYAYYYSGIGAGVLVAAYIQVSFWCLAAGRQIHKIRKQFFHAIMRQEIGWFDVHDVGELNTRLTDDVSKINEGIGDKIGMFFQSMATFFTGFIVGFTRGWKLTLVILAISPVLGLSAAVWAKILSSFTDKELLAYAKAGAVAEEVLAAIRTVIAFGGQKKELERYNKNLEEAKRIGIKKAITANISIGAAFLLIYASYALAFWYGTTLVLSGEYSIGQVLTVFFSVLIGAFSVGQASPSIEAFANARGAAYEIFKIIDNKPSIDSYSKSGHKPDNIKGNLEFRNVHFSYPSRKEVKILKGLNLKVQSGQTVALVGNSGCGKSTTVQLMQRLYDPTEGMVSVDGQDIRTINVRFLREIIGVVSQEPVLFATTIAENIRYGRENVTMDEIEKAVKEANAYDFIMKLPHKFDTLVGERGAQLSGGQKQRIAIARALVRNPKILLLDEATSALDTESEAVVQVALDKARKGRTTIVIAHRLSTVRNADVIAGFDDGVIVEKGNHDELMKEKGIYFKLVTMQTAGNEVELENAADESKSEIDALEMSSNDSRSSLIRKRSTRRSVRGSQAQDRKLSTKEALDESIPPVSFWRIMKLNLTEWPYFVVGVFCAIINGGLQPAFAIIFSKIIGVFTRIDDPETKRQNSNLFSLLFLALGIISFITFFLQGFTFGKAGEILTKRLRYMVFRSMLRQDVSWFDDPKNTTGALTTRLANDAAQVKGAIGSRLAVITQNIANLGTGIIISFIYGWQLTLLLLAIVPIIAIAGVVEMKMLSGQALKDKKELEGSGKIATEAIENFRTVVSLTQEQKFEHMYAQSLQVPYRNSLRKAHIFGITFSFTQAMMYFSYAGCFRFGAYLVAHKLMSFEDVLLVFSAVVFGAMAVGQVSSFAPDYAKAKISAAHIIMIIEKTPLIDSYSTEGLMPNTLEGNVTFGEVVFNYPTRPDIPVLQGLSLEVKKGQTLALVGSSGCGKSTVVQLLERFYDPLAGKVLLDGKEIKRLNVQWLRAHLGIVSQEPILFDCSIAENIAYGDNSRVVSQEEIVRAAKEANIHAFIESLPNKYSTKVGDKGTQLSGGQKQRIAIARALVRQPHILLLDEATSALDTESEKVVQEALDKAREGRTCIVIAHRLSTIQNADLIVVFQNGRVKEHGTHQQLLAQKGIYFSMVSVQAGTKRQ

[3] = target: T3, Broad substrate specificity ATP-binding cassette transporter ABCG2 (Homo sapiens, UniProt Q9UNQ0); assay: Inhibition of BCRP (unknown origin) expressed in MDCK cells assessed as increase in Hoechst 33342 accumulation incubated for 30 mins by Hoechst 33342 dye based fluorescence assay; format: cell-based
T3 sequence (Q9UNQ0 whole entry): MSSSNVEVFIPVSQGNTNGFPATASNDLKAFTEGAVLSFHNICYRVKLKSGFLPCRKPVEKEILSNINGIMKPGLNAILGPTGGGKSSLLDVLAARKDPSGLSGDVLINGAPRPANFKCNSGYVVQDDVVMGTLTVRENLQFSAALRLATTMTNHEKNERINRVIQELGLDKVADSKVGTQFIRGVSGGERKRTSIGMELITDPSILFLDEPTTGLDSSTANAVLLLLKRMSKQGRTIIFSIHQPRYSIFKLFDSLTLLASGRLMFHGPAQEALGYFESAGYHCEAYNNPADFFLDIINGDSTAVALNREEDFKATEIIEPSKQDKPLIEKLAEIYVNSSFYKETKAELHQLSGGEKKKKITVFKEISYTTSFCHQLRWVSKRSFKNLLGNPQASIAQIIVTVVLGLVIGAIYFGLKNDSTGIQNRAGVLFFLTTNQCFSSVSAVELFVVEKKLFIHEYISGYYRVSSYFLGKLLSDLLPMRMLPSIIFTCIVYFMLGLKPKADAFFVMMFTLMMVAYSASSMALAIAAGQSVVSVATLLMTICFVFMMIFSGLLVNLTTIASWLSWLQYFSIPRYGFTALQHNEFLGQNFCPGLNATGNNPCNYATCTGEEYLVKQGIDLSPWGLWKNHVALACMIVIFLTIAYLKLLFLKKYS

[4] = target: T1, Multidrug resistance-associated protein 1; assay: Inhibition of human MRP1 expressed in human MDR cells measured for 2 hrs; format: cell-based
[5] = target: T1, Multidrug resistance-associated protein 1; assay: Inhibition of MRP1 in human NCI-H69AR cells incubated for 180 mins in presence of daunorubicin by flow cytometry analysis; format: cell-based
In short: (§1)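 H69AR cells (doxorubicin-selected small cell lung cancer, RPMI-1640/20% FBS), about 60,000 per well, preincubated 15 min with compound (100 nM–100 µM added solutions, in unsupplemented medium), then daunorubicin (30 µM solution added); steady state after 180 min, 37 °C, 5% CO2. Cells resuspended; flow cytometry, 488 nm excitation, FL3 (≥670 nm). Reference inhibitor 75 at 10 µM = 100%; Imax relative to it.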

P-gp (ABCB1) [6] = target: T4, P-gp (ABCB1) (Homo sapiens, UniProt P08183); assay: Inhibition of P-gp (unknown origin) at 10 uM incubated for 30 mins by calcein AM analysis relative to control; details: probe calcein AM
T4 sequence (P08183 whole entry): as the sequence (P08183 whole entry) above
In short: (§2)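 A2780/ADR cells (doxorubicin-selected, P-gp overexpressing), about 30,000 per well in Krebs-HEPES buffer pH 7.4, incubated 30 min at 37 °C with compound (100 nM–100 µM added solutions). Calcein AM (3.125 µM solution added) then fluorescence read every 60 s at 37 °C, ex 485/em 520 nm; slope over minutes 5–30 plotted vs log concentration. Cyclosporine A 10 µM = 100% inhibition, buffer = 0%.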

MRP1 [7] = target: T5, MRP1 (Homo sapiens, UniProt P33527); assay: Inhibition of MRP1 in human NCI-H69AR cells at 10 uM incubated for 180 mins in presence of daunorubicin by flow cytometry analysis relative to control; format: cell-based; details: probe daunorubicin; in short: as §1
T5 sequence (P33527 whole entry): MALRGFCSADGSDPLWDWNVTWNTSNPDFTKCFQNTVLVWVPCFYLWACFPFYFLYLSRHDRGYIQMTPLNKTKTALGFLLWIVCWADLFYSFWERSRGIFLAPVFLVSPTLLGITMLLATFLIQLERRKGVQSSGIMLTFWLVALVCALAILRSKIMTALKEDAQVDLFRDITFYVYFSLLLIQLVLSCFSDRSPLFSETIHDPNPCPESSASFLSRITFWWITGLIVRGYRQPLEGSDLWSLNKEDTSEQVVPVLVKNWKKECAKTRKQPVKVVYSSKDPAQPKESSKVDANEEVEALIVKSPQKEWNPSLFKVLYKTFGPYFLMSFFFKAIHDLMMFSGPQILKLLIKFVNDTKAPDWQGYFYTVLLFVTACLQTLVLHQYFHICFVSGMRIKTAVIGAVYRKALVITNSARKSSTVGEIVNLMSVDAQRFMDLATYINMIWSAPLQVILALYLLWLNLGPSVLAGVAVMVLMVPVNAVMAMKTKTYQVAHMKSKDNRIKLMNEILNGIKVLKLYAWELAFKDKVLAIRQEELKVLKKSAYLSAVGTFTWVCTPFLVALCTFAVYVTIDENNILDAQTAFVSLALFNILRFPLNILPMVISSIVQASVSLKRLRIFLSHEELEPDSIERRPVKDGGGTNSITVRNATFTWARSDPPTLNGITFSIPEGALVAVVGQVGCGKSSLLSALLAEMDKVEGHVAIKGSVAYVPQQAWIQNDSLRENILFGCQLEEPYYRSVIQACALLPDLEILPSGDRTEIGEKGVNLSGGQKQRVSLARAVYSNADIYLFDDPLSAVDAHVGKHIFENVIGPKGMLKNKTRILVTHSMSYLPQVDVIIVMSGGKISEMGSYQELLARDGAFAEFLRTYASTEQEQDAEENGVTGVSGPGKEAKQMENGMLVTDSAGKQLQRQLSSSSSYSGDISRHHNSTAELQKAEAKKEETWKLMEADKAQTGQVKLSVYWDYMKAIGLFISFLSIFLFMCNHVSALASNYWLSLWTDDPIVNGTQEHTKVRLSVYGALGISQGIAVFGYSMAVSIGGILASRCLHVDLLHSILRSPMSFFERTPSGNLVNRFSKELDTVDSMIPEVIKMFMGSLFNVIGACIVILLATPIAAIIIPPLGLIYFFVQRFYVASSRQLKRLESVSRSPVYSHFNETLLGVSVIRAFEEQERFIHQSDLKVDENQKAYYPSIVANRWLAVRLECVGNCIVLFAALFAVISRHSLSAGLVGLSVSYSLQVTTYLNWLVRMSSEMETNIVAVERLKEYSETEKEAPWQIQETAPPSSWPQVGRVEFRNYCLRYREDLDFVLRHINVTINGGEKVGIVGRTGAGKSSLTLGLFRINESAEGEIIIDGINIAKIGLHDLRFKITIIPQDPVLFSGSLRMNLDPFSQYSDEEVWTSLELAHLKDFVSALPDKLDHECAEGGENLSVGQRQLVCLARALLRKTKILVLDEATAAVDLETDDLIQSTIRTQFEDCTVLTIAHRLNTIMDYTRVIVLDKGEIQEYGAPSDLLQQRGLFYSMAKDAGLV

[8] = target: T2, ATP-dependent translocase ABCB1; assay: Inhibition of P-gp (unknown origin) incubated for 30 mins by calcein AM analysis; in short: as §2
[9] = target: T3, Broad substrate specificity ATP-binding cassette transporter ABCG2; assay: Inhibition of BCRP (unknown origin)
In short: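 Pheophorbide A accumulation in MDCK II cells transfected with human wild-type BCRP cDNA C-terminally linked to GFP, ~45,000 cells/well. Compound (100 nM–100 µM) preincubated 20 min at 37 °C, 5% CO2. Pheophorbide A stock 5 µM added, then 120 min to steady state. Flow cytometry read-out: FL3 (≥670 nm, 488 nm excitation).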

BCRP (ABCG2) [10] = target: T6, BCRP (ABCG2) (Homo sapiens, UniProt Q9UNQ0); assay: Inhibition of BCRP (unknown origin) expressed in dog MDCK-II cells at 10 uM using pheophorbide A as substrate preincubated for 20 mins followed by substrate addition and measured after 120 mins by flow cytometry analysis relative to control; format: cell-based; details: probe pheophorbide A
T6 sequence (Q9UNQ0 whole entry): T3 sequence (Q9UNQ0 whole entry)
In short: (§3)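 MDCK II cells transfected with human wild-type BCRP cDNA C-terminally fused to GFP, grown in DMEM/10% FBS. About 45,000 cells per well preincubated 20 min at 37 °C, 5% CO2 with compound (100 nM–100 µM added solutions), then pheophorbide A (5 µM solution added) for 120 min to steady state. Resuspended; flow cytometry, 488 nm excitation, FL3 (≥670 nm); GFP in FL1. Reference inhibitor 24 at 10 µM = 100%.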

[11] = target: T3, Broad substrate specificity ATP-binding cassette transporter ABCG2; assay: Inhibition of BCRP (unknown origin) expressed in dog MDCK-II cells using pheophorbide A as substrate preincubated for 20 mins followed by substrate addition and measured after 120 mins by flow cytometry analysis; format: cell-based; in short: as §3
[12] = target: T1, Multidrug resistance-associated protein 1; assay: Inhibition of MRP1 (unknown origin) measured for 2 hrs
BCRP (ABCG2) [13] = target: T6, BCRP (ABCG2); assay: Inhibition of BCRP (unknown origin) expressed in dog MDCK-II cells assessed as maximum inhibition using pheophorbide A as substrate preincubated for 20 mins followed by substrate addition and measured after 120 mins by flow cytometry analysis relative to control; format: cell-based; details: probe pheophorbide A, time 140 min, read-out: Imax; in short: as §3
MRP1 [14] = target: T5, MRP1; assay: Inhibition of MRP1 in human NCI-H69AR cells assessed as maximum inhibition at 10 uM incubated for 180 mins in presence of daunorubicin by flow cytometry analysis relative to control; format: cell-based; details: probe daunorubicin; in short: as §1
MRP1 [15] = target: T5, MRP1; assay: Inhibition of MRP1 in human NCI-H69AR cells assessed as maximum inhibition incubated for 180 mins in presence of daunorubicin by flow cytometry analysis relative to control; format: cell-based; details: probe daunorubicin, read-out: Imax; in short: as §1
P-gp (ABCB1) [16] = target: T4, P-gp (ABCB1); assay: Inhibition of P-gp (unknown origin) expressed in dog MDCK-MDR1cells assessed as maximum inhibition by calcein AM accumulation assay relative to control; format: cell-based; details: MDCK-MDR1 cells, probe calcein AM, read-out: Imax
P-gp (ABCB1) [17] = target: T4, P-gp (ABCB1); assay: Inhibition of P-gp (unknown origin) expressed in dog MDCK-MDR1cells assessed as maximum inhibition at 10 uM by calcein AM accumulation assay relative to control; format: cell-based; details: MDCK-MDR1 cells, probe calcein AM
[18] = target: T3, Broad substrate specificity ATP-binding cassette transporter ABCG2; assay: Inhibition of BCRP (unknown origin) expressed in MDCK cells assessed as increase in Hoechst 33342 accumulation incubated for 60 mins by Hoechst 33342 dye based fluorescence assay; format: cell-based
[19] = Inhibition of SN-38 sensitive dog MDCK-II-BCRP cells expressing BCRP measured for 72 hrs by MTT assay; format: functional; details: Canis lupus familiaris
[20] = Inhibition of cell growth in SN-38 resistant dog MDCK-II-BCRP cells expressing BCRP measured for 72 hrs by MTT assay; format: functional; details: Canis lupus familiaris
In short: (§4)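 Reversal assay: resistant lines (A2780/ADR, H69AR, MDCK II BCRP) and parental lines seeded as for MTT assay with modulator solutions of 1, 10 and 100 µM added (final 0.1, 1, 10 µM) and daunorubicin (P-gp, MRP1) or SN-38 (BCRP) at final 10 nM–10 µM. 72 h, MTT read-out; GI50 by variable-slope fit. Resistance factor = resistant/sensitive GI50; potentiation factor = GI50 without/with modulator.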

[21] = Inhibition of daunorubicin sensitive human NCI-H69AR cells expressing MRP1 measured for 72 hrs by MTT assay; format: functional; in short: as §4
[22] = Inhibition of cell growth in Daunorubicin resistant human A2780 ADR cells expressing P-gp measured for 72 hrs by MTT assay; format: functional; in short: as §4
[23] = Inhibition of daunorubicin sensitive human A2780 ADR cells expressing P-gp measured for 72 hrs by MTT assay; format: functional; in short: as §4
[24] = Resistance factor, ratio of GI50 for inhibition of cell growth in daunorubicin resistant human NCI-H69AR cells expressing MRP1 to GI50 for inhibition of daunorubicin sensitive human NCI-H69 cells
H69AR = assay: Inhibition of cell growth in Daunorubicin resistant human NCI-H69AR cells expressing MRP1 measured for 72 hrs by MTT assay; format: functional; in short: as §4
[25] = Resistance factor, ratio of GI50 for inhibition of cell growth in daunorubicin resistant human A2780 ADR cells expressing P-gp measured for 72 hrs by MTT assay to GI50 for inhibition of daunorubicin sensitive human A2780 cells measured for 72 hrs by MTT assay

T1 sequence (P33527 whole entry): as above

IC50 [1]: 320 nM
IC50 [2]: 1330 nM
Structure (SMILES): COc1cc(N(C)C(=O)Cc2cccc(-n3c(=O)c4c(C)onc4c4c(Cl)cccc43)c2)cc(OC)c1OC

IC50 [3]: 1190 nM
Structure (SMILES): COc1ccc(Nc2nc(-c3ccccc3)nc3ccccc23)cc1OC

IC50 [4]: 1310 nM
IC50 [2]: 105 nM
Structure (SMILES): N#Cc1c2n(c3c(N4CCN(CCc5ccc(F)c(F)c5)CC4)nc(-c4ccncc4)nc13)CCCC2

Structure (SMILES): N#Cc1c2n(c3c(N4CCN(CCc5c[nH]c6ccccc56)CC4)ncnc13)CCCC2
IC50 [5]: 344 nM
inhibition at 0.5 h, 10 µM (P-gp (ABCB1) [6]): > 25%
inhibition at 3 h, 10 µM (MRP1 [7]): 25%
IC50 [8]: 5.62 µM
IC50 [9]: 3.41 µM
inhibition at 2 h, 10 µM (BCRP (ABCG2) [10]): > 25%
IC50 [11]: 3.41 µM

IC50 [2]: 600 nM
IC50 [12]: 400 nM
Structure (SMILES): COc1cc2c(cc1OC)CN(CCn1c(-c3ccc(N(C)C)cc3)nc3ccc([N+](=O)[O-])cc3c1=O)CC2

IC50 [2]: 2160 nM
Structure (SMILES): COc1ccc(C(=O)/C=C/c2ccc(OC)c(OC)c2)c(OC(=O)c2ccccc2OC)c1

IC50 [5]: 405 nM
Emax at 2 h (BCRP (ABCG2) [13]): 28%
inhibition at 3 h, 10 µM (MRP1 [14]): 60%
inhibition at 0.5 h, 10 µM (P-gp (ABCB1) [6]): > 25%
inhibition at 3 h, 10 µM (MRP1 [7]): > 25%
IC50 [8]: 1.11 µM
inhibition at 2 h, 10 µM (BCRP (ABCG2) [10]): > 25%
IC50 [11]: 0.839 µM
Emax at 3 h (MRP1 [15]): 61%
Emax (P-gp (ABCB1) [16]): 26%
Structure (SMILES): c1ccc(CCN2CCN(c3ncnc4c3[nH]c3ccccc34)CC2)cc1

IC50 [1]: 790 nM
IC50 [9]: 20.4 µM
IC50 [2]: 14000 nM
Structure (SMILES): N#Cc1cn(Cc2ccccc2)c2c(NCCCc3ccccc3)ncnc12

IC50 [5]: 717 nM
inhibition at 3 h, 10 µM (MRP1 [14]): 60%
inhibition at 10 µM (P-gp (ABCB1) [17]): 30%
inhibition at 0.5 h, 10 µM (P-gp (ABCB1) [6]): > 25%
inhibition at 3 h, 10 µM (MRP1 [7]): > 25%
IC50 [8]: 3.92 µM
inhibition at 2 h, 10 µM (BCRP (ABCG2) [10]): > 25%
IC50 [11]: 7.93 µM
Structure (SMILES): c1ccc2c(c1)[nH]c1c(N3CCN(Cc4ccc5c(c4)OCO5)CC3)ncnc12

IC50 [18]: 573 nM
IC50 [2]: 494 nM
Structure (SMILES): COc1ccc(/C=C/C(=O)c2ccccc2NC(=O)c2cnc3ccccc3c2)cc1OC

Structure (SMILES): CCc1c2c(nc3ccc(O)cc13)-c1cc3c(c(=O)n1C2)COC(=O)[C@]3(O)CC [7-ETHYL-10-HYDROXYCAMPTOTHECIN]
GI50 [19]: 86 nM
GI50 [20]: 1710 nM

Structure (SMILES): COc1cccc2c1C(=O)c1c(O)c3c(c(O)c1C2=O)C[C@@](O)(C(C)=O)C[C@@H]3O[C@H]1C[C@H](N)[C@H](O)[C@H](C)O1 [DAUNORUBICIN]
GI50 [21]: 361 nM
GI50 [22]: 575 nM
GI50 [23]: 10 nM
RatioGI50 [24]: 11
GI50 (H69AR): 3.84 µM
RatioGI50 [25]: 54
